Source: PubChem BioAssay
Shown are actives, neighbours in structure and some others; about 3.5% of the full set was active somewhere.
MEKK2 WT-MEK5: modulators of MEK5 binding to wildtype MEKK2, primary screen, biochemical, multiplex bead flow cytometry, Alexa488-MEK5. Alexa488-MEK5 binding to MEKK2 WT; actives lie on both sides. binding response (% of control), % at 10 µM. hit rate 1.1% among 290,000. AID 1531, 2009; in the data active = binding response below about 67% or above about 130%
ABCB1 inh: ABCB1 efflux pump inhibitors, primary screen, cell-based, multiplex, flow cytometry, ABCG2 counter-screen; AID 1326, 2008; hit rate 0.067% among 190,000; inhibition, % at 6.6 µM; CCRF-Adr cells, JC-1 efflux; in the data active = inhibition above about 40%;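 also: 0% = vehicle and 100% = reference inhibitor; higher value means more JC-1 retained so stronger ABCB1 efflux block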
WT yeast gro inh: growth inhibition of WT strain, primary screen, mitochondrial fusion inhibitor project, WT and mutant strains, chemical genetic; mitochondrial fusion phenotypic screen; inhibition, % at 10 µM; hit rate 2.1% among 190,000; in the data active = inhibition above about 58%; tested in S. cerevisiae
ABCG2 block: ABCG2 efflux pump inhibitors, primary screen, multiplex with ABCB1, IgMXP3 cells, flow cytometry; inhibition, % at 6.6 µM; AID 1325, 2008; Broad substrate specificity ATP-binding cassette transporter ABCG2 (Homo sapiens), Q9UNQ0; hit rate 0.1% among 190,000; JC-1 efflux;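 active = inhibition above 80%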;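 also: 0% = DMSO and 100% = nicardipine control wells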
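System: two drug-resistant human cell lines, ABCG2 and ABCB1; controls: nicardipine high and DMSO low controls; times: 10 min exposure at 25 °C with rotation, no wash; detection: flow cytometry of retained JC-1 fluorescence; read-out basis: percent efflux inhibition, scaled nicardipine 100% to DMSO 0%; doses: one concentration, 6.6 µM final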
MEKK2mut PB1 HTS: MEK5 binding signal on mutant MEKK2 PB1, primary screen, biochemical, multiplex bead flow cytometry, Alexa488-MEK5. Alexa488-MEK5 binding to MEKK2 mutant. percent response, % at 10 µM. hit rate 0.35% among 290,000. AID 1530, 2009; in the data active = percent response above about 24%, passing the limit was not always enough
MEKK3 PB1 HTS: modulators of MEKK3-MEK5 PB1 binding, primary screen, biochemical, wildtype MEKK3, multiplex bead flow cytometry, Alexa488-MEK5; bead-based flow cytometry, Alexa488-MEK5 binding to MEKK3; actives lie on both sides; 0 = blocked by unlabeled MEK5, 100 = vehicle; binding response (% of control), % at 10 µM; hit rate 1.4% among 290,000;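 active = binding response more than 3 SD above or below the average of its plate-row segment, actives on both sides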;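 also: Alexa488 bead fluorescence after subtracting the streptavidin-only scavenger bead signal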
MEKK2wt confirm: modulators of MEK5 binding to wildtype MEKK2, confirmation, biochemical, single concentration, multiplex bead flow cytometry; shares compounds with MEKK3 PB1 HTS; Alexa488-MEK5 binding to MEKK2 WT; actives lie on both sides; binding response (% of control), % at 10 µM; hit rate 2.4% among 5,900; AID 1892, 2009; in the data active = binding response below about 16% or above about 210%; inactive = in between
MEKK2mut confirm: mutant MEKK2 PB1-MEK5 binding signal retest – biochemical, single concentration, multiplex bead flow cytometry, confirmation; shares compounds with MEKK3 PB1 HTS; hit rate 2% among 5,900; percent response, % at 10 µM; AID 1893, 2009; Alexa488-MEK5 binding to MEKK2 mutant; in the data active = percent response mostly above about 71%, no sharp cut-off; inactive = mostly below about 38%;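 also: higher means compound restores mutant binding toward wildtype level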
MEKK3 confirm: MEKK3 wild-type PB1 binding to MEK5, inhibitors, confirmation, biochemical, bead multiplex flow cytometry, single concentration, wildtype | shares compounds with MEKK3 PB1 HTS | Alexa488-MEK5 binding to MEKK3; hits give low values | binding response (% of control), % at 10 µM | hit rate 1.8% among 5,900 | AID 1894, 2009;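 active = binding response below 72% of control, or above a set upper limit, though filed actives all read lower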;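 also: 100% = DMSO only wells and 0% = binding blocked by excess unlabeled MEK5; lower values mean stronger disruption of MEK5 binding to MEKK3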
Active calls of the source: *; . = not tested or not shown; [ ] = dose if it differs, or a comment.

SMILES	MEKK2 WT-MEK5	ABCB1 inh	WT yeast gro inh	ABCG2 block	MEKK2mut PB1 HTS	MEKK3 PB1 HTS	MEKK2wt confirm	MEKK2mut confirm	MEKK3 confirm
Cn1c(=O)cc(N2CCCCC2)[nH]c1=O	105	0	11	1	5	106	.	.	.
CCCCCc1cc(=O)[nH]c(=S)[nH]1	80	.	.	.	11	89	.	.	.
CCN1/C(=C/c2ccc3ccccc3[n+]2CCCS(=O)(=O)[O-])C=Cc2cc(C)ccc21	98	.	.	.	3	100	.	.	.
CCOC(=O)c1c(NC(=O)CSC2=NN3CCCC(=O)N=C3S2)sc2c1CCCCC2	83	3	11	18	-7	89	.	.	.
C[N+]1(CCC(=O)c2ccccc2)CCCCC1	2.0*[inhibitor]	0	-12	4	-13	2.0*[inhibitor]	117	11	114
COc1ccc(C(C(=O)NC2CCCCC2)N(C(=O)Cc2c[nH]c3ccccc23)c2ccccc2C)cc1OC (configuration not stated)	97	.	-19	4	-3	99	.	.	.
CN1c2ccccc2-c2nc3ccccc3n2C1c1cccs1 (configuration not stated)	105	2	33	10	0	181*	102	2	104
Cc1c(N=NC2=C(O)CC(C)(C)CC2=O)c(=O)n(-c2ccccc2)n1C	95	0	0	0	2	102	.	.	.
COc1ccc(/C=N/n2cnc3c([nH]c4ccc(C)cc43)c2=O)cc1CN1CCCC1	159*	.	.	.	36	132*	122	16	101
COc1ccc(N2CCN(C(=O)c3ccc(C)cc3)CC2)c([N+](=O)[O-])c1	101	2	30	33	-1	101	.	.	.
COC(=O)/C=C1\NCCNC1=O	108	.	.	.	-2	100	.	.	.
COc1ccc(CNCC(O)(c2ccc(Cl)cc2)c2ccc(Cl)cc2)cc1	154*	5	-5	7	10	105	167	26	106
CCN(CC)S(=O)(=O)c1ccc(N2CCOCC2)c(NC(=O)c2cc(=O)[nH]c3ccccc23)c1	86	0	-17	2	-9	69*[inhibitor]	108	9	105
COc1ccc(C2CC(c3cccs3)=NN2C(=O)CSc2nc3ccccc3o2)cc1 (configuration not stated)	98	2	14	13	3	95	.	.	.
Cc1nn(C)cc1CNC(=O)c1cccc(F)c1	103	0	-10	7	0	107	.	.	.
CCCN1CCC(=O)N([C@H](CSc2ccc(OC)cc2)c2ccccc2)CC1	165*	.	.	.	4	129*	111	3	103
CC1=C(c2ccccc2)SC2=NCCN21	108	.	.	.	9	107	.	.	.
CCc1nc2ccccc2c(C(=O)OCC(=O)NC(=O)c2cccn2C)c1C	72	.	.	.	-18	67*[inhibitor]	101	3	105
CN1CCN(c2ccc(Cl)cc2NC(=O)/C=C/c2cccc(F)c2)CC1	149*	3	17	2	18	103	151	37	106
CC1CCCN(c2nc3c(c(=O)[nH]c(=O)n3C)n2CCSc2nc3ccccc3o2)C1 (configuration not stated)	101	1	5	6	-13	82*[inhibitor]	108	10	108
CCOc1cc(C(C#N)N2CCOCC2)ccc1OC (configuration not stated)	98	0	8	37	-5	96	.	.	.
Cc1ccc(/C=C2/Sc3ccccc3N(CC(=O)NCCCOC(C)C)C2=O)cc1	92	0	32	7	-2	98	.	.	.
Cc1ccn2c(NC(=O)c3cccs3)c(-c3ccccc3)nc2c1	98	0	-1	10	5	95	.	.	.
CCOC(=O)/C(C#N)=C/Nc1ccccc1OC	2.0*[inhibitor]	1	21	7	-16	2.0*[inhibitor]	106	9	105
O=C(c1cccnc1Cl)N1CCOCC1	108	0	0	2	8	105	.	.	.
SMILES	MEKK2 WT-MEK5	ABCB1 inh	WT yeast gro inh	ABCG2 block	MEKK2mut PB1 HTS	MEKK3 PB1 HTS	MEKK2wt confirm	MEKK2mut confirm	MEKK3 confirm
CCn1cc(C(=O)NCC(C)C)c(=O)c2cc(F)c(N3CCN(C)CC3)cc21	90	.	.	.	-24	89	.	.	.
Cc1ccc2c(c1)c(C)c(C)n2CC(O)Cn1nc(C)cc1C (configuration not stated)	39*[inhibitor]	0	5	2	3	110	100	1	102
CCOc1ccc(NC(=S)N(CCCN2CCCC2)Cc2cccn2Cc2ccc(Cl)cc2)cc1	186*	2	71*	2	3	110	147	21	105
Cc1ccc2nc(N(CCCN(C)C)C(=O)CCc3ccccc3)sc2c1	137	0	94*	2	5	139*	139	12	102
CCOC(=O)c1c(NC(=O)c2cccs2)sc2c1CCCC2	-1.0*[inhibitor]	0	16	0	-9	1.0*[inhibitor]	98	6	98
CCOC(=O)COc1ccc(/C=C2/C(=O)NN(c3ccc(F)cc3)C2=O)cc1OC	167*	.	.	.	15	116	98	-1	101
COc1ccc(N=C2NC(=O)/C(=C\C=C\c3ccco3)S2)cc1	90	-1	25	-2	-9	99	.	.	.
O=C(/C=C/c1ccc([N+](=O)[O-])cc1)NCCSc1ccccc1	120	0	27	8	14	114	.	.	.
NS(=O)(=O)c1ccc(NC(=O)C(Sc2ccccc2)c2ccccc2)cc1 (configuration not stated)	91	0	-43	-1	4	90	.	.	.
CC(C)(C)C(=O)NC(=S)NNC(=O)c1ccncc1	97	1	5	15	-9	95	.	.	.
